Measured values pooled from the literature.
Target: Beta-1 adrenergic receptor (ADRB1, Homo sapiens, UniProt P08588)

Compound | test | conditions | endpoint | result
c1ccc(C(NCCNC(c2ccccc2)c2ccccc2)c2ccccc2)cc1 | cell-free assay | 10 µM | inhibition | 31%
COc1ccc(S(=O)(=O)N2CCCCC2)cc1C | ligand displacement, radioligand | 10 µM | inhibition | < 30%
COCc1c(-c2cc3cc(C)cc(OC)c3s2)c2c(N)ncnn2c1CN1CCNC(=O)C1 | ligand displacement, radioligand | 10 µM | inhibition | 2%
C[C@H](C(=O)N[C@H]1COc2ccccc2[C@@H]1S(C)(=O)=O)c1ccc(F)cc1 | cell-free assay | 10 µM | inhibition | 3%
O=C(Nc1cccnn1)N1CCN([C@@H]2CCOc3cc(C(F)(F)F)ccc32)CC1 | cell-free assay | 20 µM | inhibition | 27%
Cc1c(N2CCNCC2)nc2ccc(Br)cc2c1C(=O)NC[C@H](CCC(=O)O)c1ccccc1Cl | ligand displacement | 10 µM | inhibition | 12.6%
CC(C)N1CCC[C@H]1CNC(=O)c1cn(C2CCCC2)c(=O)c2c1c1ccccc1n2C | ligand displacement, radioligand | 10 µM | inhibition | 24%
Clc1ccc2c(C3CCN(CCc4c[nH]c5ccccc45)CC3)c[nH]c2c1 | ligand displacement, radioligand | 10 µM | inhibition | 84%
Cn1cncc1[C@@](O)(COc1ccc(C#N)cc1-c1ccc(OC(F)(F)F)cc1)c1ccc(C#N)cc1 | ligand displacement | 10 µM | inhibition | -16.5%
Nc1ncc(-c2nc(N3CCOCC3)nc(N3CCOCC3)n2)c(C(F)F)n1 | cell-free assay, radioligand | 10 µM | remaining signal | 93.2%
CN(CCN1CCC(OC(=O)Nc2ccccc2-c2ccccc2)CC1)C(=O)c1ccc(CN2CCC(C(N)=O)CC2)cc1 | ligand displacement, radioligand | 1 µM | inhibition | 14%
